IDE cell inh = inhibitors of human insulin-degrading enzyme in cells; P14735; HEK cells, FAbetaB cleavage, fluorescence polarization; inhibition, % at 5.59 µM; 0.41% of 320,000 active;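 active means percent inhibition above the average of all tested compounds plus 3 SD, set per screening campaign, cut at about 16% in these data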;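 further: IDE supplied by intact live HEK cells; FP after avidin binding of uncleaved biotin substrate so inhibition keeps polarization high; 0% = DMSO wells and 100% = 60 µM reference IDE inhibitor Ii1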
Target sequence (P14735 whole entry, looked up): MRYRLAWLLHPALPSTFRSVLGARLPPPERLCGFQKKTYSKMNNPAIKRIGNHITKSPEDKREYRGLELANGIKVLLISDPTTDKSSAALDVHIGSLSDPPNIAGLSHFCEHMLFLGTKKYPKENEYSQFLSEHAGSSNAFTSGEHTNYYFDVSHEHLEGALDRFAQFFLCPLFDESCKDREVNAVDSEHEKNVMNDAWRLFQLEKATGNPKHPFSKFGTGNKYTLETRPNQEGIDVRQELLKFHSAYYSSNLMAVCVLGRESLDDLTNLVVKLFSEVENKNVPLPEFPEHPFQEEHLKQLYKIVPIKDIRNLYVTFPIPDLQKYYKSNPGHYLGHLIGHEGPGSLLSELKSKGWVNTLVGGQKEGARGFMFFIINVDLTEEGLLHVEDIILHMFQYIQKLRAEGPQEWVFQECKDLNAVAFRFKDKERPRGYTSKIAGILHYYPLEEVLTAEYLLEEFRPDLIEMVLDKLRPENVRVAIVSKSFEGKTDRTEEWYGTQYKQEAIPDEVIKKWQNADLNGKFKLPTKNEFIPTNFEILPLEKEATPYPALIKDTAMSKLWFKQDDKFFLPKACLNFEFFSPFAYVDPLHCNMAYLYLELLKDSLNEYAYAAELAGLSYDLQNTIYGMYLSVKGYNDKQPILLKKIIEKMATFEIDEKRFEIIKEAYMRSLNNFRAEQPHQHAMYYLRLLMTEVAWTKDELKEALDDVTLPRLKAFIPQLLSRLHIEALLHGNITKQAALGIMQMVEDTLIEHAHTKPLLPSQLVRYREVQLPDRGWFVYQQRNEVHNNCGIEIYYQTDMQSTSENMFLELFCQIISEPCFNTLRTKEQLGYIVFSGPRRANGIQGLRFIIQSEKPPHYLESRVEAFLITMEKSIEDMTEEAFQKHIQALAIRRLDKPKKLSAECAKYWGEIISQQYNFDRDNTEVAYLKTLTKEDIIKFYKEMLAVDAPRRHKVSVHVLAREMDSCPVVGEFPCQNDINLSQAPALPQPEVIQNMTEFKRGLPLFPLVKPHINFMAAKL
TPT1 inh = blocks Candida albicans tRNA 2'-phosphotransferase; AID 1962; inhibition, % at 5 µM; recombinant caTPT1, FP RNA substrate dephosphorylation; 0.81% of 300,000 active;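 active means inhibition above the mean of all tested compounds plus 3 SD, set per screening campaign, cut at about 24% in these data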;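 further: plate controls were DMSO alone for no effect and ferristatin control at 100 nM for full effect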
proCasp7 act = activates human procaspase-7, counter-screen for procaspase-3 activators; recombinant procaspase-7, Ac-DEVD-pNA absorbance 405 nm; D23A/D198A/D206A triple mutant, cannot self-cleave; scale: DMSO 0, 5 µM enzyme 100; activation, % at 8.5 µM; 0.093% of 330,000 active; AID 463210;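 active means percent activation above the screen-wide mean plus 3 SD, cut at about 25% in these data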
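Assay system: Uncleavable procaspase-7 mutant enzyme | Input: 2 µM procaspase-7 mutant as dispensed | Timing: 1 h compound preincubation, 2 h substrate cleavage, 25 °C | Repeats: One well per compound | Control set: DMSO wells as 0%, DMSO with 5 µM added PC-7 as 100% | Technique: Epi-absorbance of released pNA at 405 nm, two timepoints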
IDE act = IDE (human) activation, cell-based; P14735; HEK cells, FAbeta-B cleavage, fluorescence polarization; 0% vehicle, 100% cell-free pure enzyme wells; activation, % at 5.96 µM; 0.073% of 340,000 active;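 active means activation above the mean of all tested compounds plus 3 SD, set per screening campaign, cut at about 17% in these data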
procasp3 activ = procaspase-3 (human) activation; P42574; recombinant procaspase-3 D3A, Ac-DEVD-pNA absorbance 405 nm; activation, % at 8.5 µM; 0.11% of 330,000 active;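 active means activation above the mean of all tested compounds plus 3 SD, cut at about 21% in these data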;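 further: 0% = DMSO alone and 100% = DMSO wells spiked with extra 5 µM PC-3 D3A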
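Test system: Procaspase-3 D3A mutant, all three cleavage aspartates alanine | Dosing: Single dose, 8.5 µM nominal compound, 0.8% DMSO | Schedule: 1 h preincubation, 2 h reaction | Technique: 405 nm absorbance of p-nitroaniline, reads at 0 and 120 min | Repeats: One well per compound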
TPT1 inh confirm = confirmation of Candida albicans TPT1 inhibitors; 74% of 2,400 active; inhibition, % at 5 µM; recombinant caTPT1, fluorescence polarization, RNase T1 coupled; shares compounds with TPT1 inh;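 active means inhibition above the primary screen limit, the mean inhibition of all tested compounds plus 3 SD, cut at about 25% in these data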
RNase T1 inh = blocks Aspergillus oryzae RNase T1, a TPT1 counter-screen | shares compounds with TPT1 inh | RNase T1 cleavage, fluorescence polarization, 1536-well | inhibition, % at 5 µM | 83% of 2,400 active;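 active means inhibition above the solvent-only control well mean plus 3 SD, limit set per screening run, cut at about 23% in these data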;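 further: plate controls were DMSO wells with enzyme for no effect and wells without RNase T1 for full effect; inhibitors block cleavage so intact labeled substrate keeps polarization high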
An asterisk follows results filed as active; nt = no result shown. A selection: hits, their analogues and other compounds. The true share with any hit is near 1.2%.

SMILES	IDE cell inh	TPT1 inh	proCasp7 act	IDE act	procasp3 activ	TPT1 inh confirm	RNase T1 inh
CN1CCN(/N=C/c2c(O)n(Cc3ccc(F)cc3)c(=O)[nH]c2=O)CC1	-3.4	0.6	-16.3	6.9	-3.7	nt	nt
CCOc1cc(/C=C2\C(=O)NC(=O)N(CCc3ccc(F)cc3)C2=O)ccc1O	10.1	29.6*	-24.0	6.4	-10.0	38.7*	20.0
CCCCn1c(O)c(/C=C/C=Nc2ccccc2)c(=O)[nH]c1=O	7.0	141.0*	-19.6	-8.2	-26.4	nt	nt
COc1ccc(OC)c(N2C(=O)/C(=C/c3ccco3)C(=O)NC2=S)c1	2.1	67.9*	-17.0	nt	-16.6	54.6*	27.0*
O[C@@H]1CCCN2CCc3c([nH]c4ccccc34)[C@H]12	9.8	30.3*	-0.9	0.2	0.3	14.4	23.1*
COC(=O)C1=C(c2cc3ccccc3s2)C[C@@H]2CC[C@H]1N2C(=O)NCc1ccc(F)cc1	2.8	-3.1	-2.2	0.2	-9.7	nt	nt
C[C@@H]1CC2C3CC=C4C[C@@H](O)CC[C@]4(C)C3CC[C@]2(C)[C@H]1O (stereo not given in full)	2.3	nt	1.4	2.0	10.7	nt	nt
COc1ccc2c(c1)C(NC(C)=O)CCc1cc(OC)c(OC)c(OC)c1-2 (stereo not given)	nt	nt	nt	7.3	nt	nt	nt
C=CCn1c(=O)c(C=Nc2cccnc2Cl)c(O)n(CCCC)c1=O	6.9	43.5*	0.0	-4.5	7.7	13.3	23.3*
O=C1NC(=O)C(CCc2ccncc2)(Cc2ccc([N+](=O)[O-])cc2)C(=O)N1	8.1	28.0*	-1.0	3.6	2.7	1.8	4.4
c1ccc(CNC2CCCCCCC2)cc1 (tested in a mixture with another compound)	nt	nt	nt	2.1	nt	nt	nt
CN1C(=O)/C(=C/c2ccc(N3CCCCCC3)o2)C(=O)NC1=S	14.2	167.4*	0.1	-39.7	-4.9	144.9*	138.2*
CCN(CC)c1ccc(N=Cc2c(O)n(Cc3ccco3)c(=O)[nH]c2=O)cc1	5.8	45.3*	-26.1	-8.6	-2.6	64.0*	68.8*
Cc1cc(C)nc(NS(=O)(=O)c2ccc(N=Cc3c(O)n(C)c(=O)n(C)c3=O)cc2)n1	3.5	7.6	-4.5	nt	-4.3	nt	nt
Cc1cc(/C=C2\C(=O)NC(=O)N(Cc3ccco3)C2=O)c(C)n1-c1ccc(C(=O)O)cc1	-0.4	25.2*	-6.0	2.0	-5.3	8.5	10.3
O=C1NC(=O)C(=Cc2ccc(-c3ccc(F)cc3O)o2)C(=O)N1	6.8	25.1*	-16.3	0.4	-2.8	42.5*	62.9*
COc1ccc(N2C(=O)CC(=O)NC2=O)cc1	2.3	2.9	-15.2	-1.9	0.5	nt	nt
O=C(/C=C/c1c[nH]c2ccccc12)c1c(O)n(CCc2ccccc2)c(=O)[nH]c1=O	-5.3	169.0*	-10.9	nt	-13.6	176.8*	161.9*
CN(C)c1ccc(/C=C2/C(=O)NC(=O)N(CCc3ccc(F)cc3)C2=O)cc1	0.3	20.7	-5.4	-0.2	-1.4	nt	nt
COc1ccc(CN2C(=O)CC(=O)NC2=O)cc1	10.6	24.4*	-10.4	1.0	-13.8	18.3	24.5*
O=C(O)C1C2c3ccccc3C(=O)C1(C(=O)O)c1ccccc12 (stereo not given)	nt	nt	nt	1.9	nt	nt	nt
Clc1ccc2c(c1)C(OC1CN3CCC1CC3)c1ccccc1CS2 (stereo not given)	7.6	-0.5	0.3	-3.3	-0.8	nt	nt
Cc1c(N=Cc2c(O)n(C)c(=O)[nH]c2=O)c(=O)n(-c2ccccc2)n1C	1.7	-4.9	-1.7	nt	7.3	nt	nt
CN1CSC(=S)N(C)C1	0.5	-5.2	-12.4	1.1	-4.5	nt	nt
NS(=O)(=O)c1ccc(N=Cc2c(O)n(C3CCCCC3)c(=O)n(C3CCCCC3)c2=O)cc1	3.4	44.4*	5.0	5.6	5.6	19.5	25.0*
SMILES	IDE cell inh	TPT1 inh	proCasp7 act	IDE act	procasp3 activ	TPT1 inh confirm	RNase T1 inh
CC(C)CCN1CCN(Cc2c(F)cccc2Cl)CC1CCO (stereo not given)	2.9	-4.6	5.5	0.2	1.2	nt	nt
COC(=O)C(O)(c1ccc(N=Cc2ccccc2O)c(C)c1)C(F)(F)F (stereo not given)	3.7	9.3	-7.3	-2.9	0.4	nt	nt
O=C(NC(=C(Cl)Cl)P(=O)(c1ccccc1)c1ccccc1)c1ccccc1	-1.2	-1.1	6.2	6.7	2.0	nt	nt
Cc1nc2ccccc2c(=O)n1-c1ccc(C(=O)O)cc1	4.2	2.5	-4.7	17.6*	-4.0	nt	nt
COC(=O)C1=C(c2cccc(OC)c2OC)C[C@@H]2CC[C@H]1N2C(=O)NC1CC1	0.2	0.3	7.6	0.2	12.0	nt	nt
OC(CNC1CCCCC1)C(F)(F)F (stereo not given)	8.7	0.1	1.8	19.9*	1.4	nt	nt
Cc1cc(C=C2C(=O)N(C)C(=S)N(C)C2=O)c(C)n1C1CCCCC1	3.2	24.5*	-6.8	-4.0	-9.2	27.6*	39.1*
C[C@H]1CC[C@@H]2[C@@H](C)[C@H]3[C@H](C[C@H]4[C@@H]5CC=C6C[C@@H](O[C@@H]7O[C@H](CO)[C@H](O)[C@H](O[C@@H]8O[C@H](CO)[C@@H](O)[C@H](O)[C@H]8O)[C@H]7O[C@@H]7O[C@@H](C)[C@H](O)[C@@H](O)[C@H]7O)CC[C@]6(C)[C@H]5CC[C@]34C)N2C1	-20.1	28.1*	-7.8	6.9	12.2	nt	nt
COc1ccc(/C=C2/C(=O)NC(=O)N(Cc3ccco3)C2=O)cc1	0.7	32.8*	-12.8	nt	1.0	nt	nt
CCOC(=O)c1c(/N=C/c2c(O)n(-c3ccc(F)cc3)c(=S)[nH]c2=O)sc2c1CCCC2	-8.5	4.1	-9.7	-1.8	1.3	nt	nt
CC(C)C(C)(NC(=O)c1cccn(Cc2ccc3c(c2)OC(F)(F)O3)c1=O)C(N)=O (stereo not given)	-4.4	-3.9	-2.7	5.6	-5.5	nt	nt
C[N+]1(C)C2CC(OC(=O)[C@H](CO)c3ccccc3)CC1C1OC12 (stereo not given in full)	8.2	-5.0	1.8	6.3	9.3	nt	nt
C#C[C@]1(O)CC[C@H]2[C@@H]3CCC4=Cc5nc6nc7ccccc7n6cc5C[C@]4(C)[C@H]3CC[C@@]21C	3.4	32.2*	-2.0	-0.7	-8.7	33.4*	43.9*
CC(C)(C)c1ccc(O)c(N=Cc2c(O)ccc3ccccc23)c1	-5.3	134.9*	-32.3	5.2	-21.5	137.8*	131.2*
O=C1NC(=S)N(c2ccc(Cl)cc2)C(=O)/C1=C/N1CCN(C(=O)c2ccco2)CC1	3.9	39.4*	8.6	-3.4	-2.3	29.1*	41.1*
N#Cc1c(/N=C/c2c(O)n(Cc3ccco3)c(=O)[nH]c2=O)sc2c1CCCC2	8.7	44.3*	-24.8	-26.8	-6.4	8.1	13.7
CCN(CC)c1ccc(N=Cc2c(O)n(CCc3ccc(OC)c(OC)c3)c(=O)[nH]c2=O)cc1	-0.1	43.3*	-18.0	4.9	-5.0	80.5*	93.4*
